Results as given in ChEMBL document CHEMBL1148345, “Hydrophobic acetal and ketal derivatives of mannopeptimycin-alpha and desmethylhexahydromannopeptimycin-alpha: semisynthetic glycopeptides with potent activity against Gram-positive bacteria” (2004).
In brackets after ≈: the same amount, converted by molar mass. Each block holds one molecule with its values, some of them ahead of it.

Assays:
Format in all cases: functional
[1] = system: Staphylococcus; assay: In vitro minimum inhibitory concentration against Staphylococcus species; Range is 0.5-2 ug/mL
[2] = system: Streptococcus; assay: In vitro minimum inhibitory concentration against Streptococcus species
[3] = system: Enterococcus; assay: In vitro minimum inhibitory concentration against Enterococcus species; Range is 2-4 ug/mL
[4] = system: Staphylococcus aureus; assay: Effective dose of compound against […] Smith (GC 4543) in mice
Procedure, shortened: (§1)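 Murine protection models against S. aureus Smith (GC 4543) and E. faecalis (GC 6189). Compounds dosed in D5W (5% dextrose in water); vancomycin dosed in saline. Five dosages, five mice per dosage level. ED50 in mg/kg reported as the pooled mean from at least three separate tests.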

[5] = system: Staphylococcus; assay: In vitro minimum inhibitory concentration against Staphylococcus species
[6] = system: Enterococcus; assay: In vitro minimum inhibitory concentration against Enterococcus species; Range is 0.5-2 ug/mL
[7] = system: Enterococcus faecalis; assay: Effective dose of compound against Enterococcus faecalis (GC 6189) in mice; procedure, shortened: as §1
[8] = system: Streptococcus; assay: In vitro minimum inhibitory concentration against Streptococcus species; Range is 0.12-0.25 ug/mL
[9] = system: Enterococcus; assay: In vitro minimum inhibitory concentration against Enterococcus species (in vitro); Range is 1-2 ug/mL
[10] = system: Staphylococcus; assay: In vitro minimum inhibitory concentration against Staphylococcus species; Range is 0.5-1 ug/mL
[11] = system: Streptococcus; assay: In vitro minimum inhibitory concentration against Streptococcus species; Range is 0.06-0.12 ug/mL
[12] = system: Staphylococcus; assay: In vitro minimum inhibitory concentration against Staphylococcus species; Range is 1-2 ug/mL
[13] = system: Enterococcus; assay: In vitro minimum inhibitory concentration against Enterococcus species; Range is 0.5-4 ug/mL
[14] = system: Staphylococcus; assay: In vitro minimum inhibitory concentration against Staphylococcus species; Range is 0.25-1 ug/mL
[15] = system: Enterococcus; assay: In vitro minimum inhibitory concentration against Enterococcus species; Range is 0.5-1 ug/mL
[16] = system: Enterococcus; assay: In vitro minimum inhibitory concentration against Enterococcus species; Range is 1-2 ug/mL
[17] = system: Streptococcus; assay: In vitro minimum inhibitory concentration against Streptococcus species; Range is 0.06-0.25 ug/mL
[18] = system: Enterococcus; assay: In vitro minimum inhibitory concentration against Enterococcus species
[19] = system: Staphylococcus; assay: In vitro minimum inhibitory concentration against Staphylococcus species; Range is 1-4 ug/mL
[20] = system: Enterococcus; assay: In vitro minimum inhibitory concentration against Enterococcus species; Range is 4-8 ug/mL
[21] = system: Enterococcus; assay: In vitro minimum inhibitory concentration against Enterococcus species; Range is 0.12-0.25 ug/mL
[22] = system: Staphylococcus; assay: In vitro minimum inhibitory concentration against Staphylococcus species; Range is 0.06-0.12 ug/mL
[23] = system: Streptococcus; assay: In vitro minimum inhibitory concentration against Streptococcus species; Range is 0.12-1 ug/mL
[24] = system: Streptococcus; assay: In vitro minimum inhibitory concentration against Streptococcus species; Range is 0.12-0.5 ug/mL
[25] = system: Enterococcus; assay: In vitro minimum inhibitory concentration against Enterococcus species; Range is 0.5-128 ug/mL

MIC [5]: 1 µg/mL (≈ 0.72 µM)
MIC [2]: ≤ 0.12 µg/mL
MIC [6]: 2 µg/mL (≈ 1.44 µM)
SMILES: C[C@@H](c1ccccc1)C1NC(=O)CNC(=O)[C@H](CO)NC(=O)[C@@H]([C@@H](O)[C@@H]2CN=C(N)N2[C@H]2O[C@H](CO)[C@@H](O)[C@H](O)[C@@H]2O)NC(=O)[C@H]([C@@H](O)[C@@H]2CN=C(N)N2)NC(=O)[C@@H](Cc2ccc(O[C@H]3O[C@H](CO)[C@@H](O[C@H]4O[C@@H]5COC(C6CCCCC6)O[C@H]5[C@H](O)[C@@H]4O)[C@H](O)[C@@H]3O)cc2)NC1=O (stereo not given in full)
ED50 [4]: 0.07 mg/kg
ED50 [7]: 0.19 mg/kg

MIC [1]: 2 µg/mL (≈ 1.45 µM)
MIC [3]: 4 µg/mL (≈ 2.89 µM)
MIC [8]: ≤ 0.25 µg/mL
SMILES: C[C@@H](c1ccccc1)C1NC(=O)CNC(=O)[C@H](CO)NC(=O)[C@@H]([C@@H](O)[C@@H]2CN=C(N)N2[C@H]2O[C@H](CO)[C@@H](O)[C@H](O)[C@@H]2O)NC(=O)[C@H]([C@@H](O)[C@@H]2CN=C(N)N2)NC(=O)[C@@H](Cc2ccc(O[C@H]3O[C@H](CO)[C@@H](O[C@H]4O[C@@H]5COC(c6ccccc6)O[C@H]5[C@H](O)[C@@H]4O)[C@H](O)[C@@H]3O)cc2)NC1=O (stereo not given in full)
ED50 [4]: 0.19 mg/kg
ED50 [7]: 0.39 mg/kg

MIC [9]: 2 µg/mL (≈ 1.45 µM)
MIC [2]: ≤ 0.5 µg/mL
MIC [10]: ≤ 1 µg/mL
SMILES: CCCCCC1OC[C@H]2O[C@H](O[C@H]3[C@H](O)[C@H](O)[C@@H](Oc4ccc(C[C@H]5NC(=O)C([C@@H](C)c6ccccc6)NC(=O)CNC(=O)[C@H](CO)NC(=O)[C@@H]([C@@H](O)[C@@H]6CN=C(N)N6[C@H]6O[C@H](CO)[C@@H](O)[C@H](O)[C@@H]6O)NC(=O)[C@H]([C@@H](O)[C@@H]6CN=C(N)N6)NC5=O)cc4)O[C@@H]3CO)[C@@H](O)[C@@H](O)[C@@H]2O1 (stereo not given in full)

MIC [3]: 4 µg/mL (≈ 2.85 µM)
MIC [11]: ≤ 0.12 µg/mL
MIC [12]: 2 µg/mL (≈ 1.43 µM)
SMILES: C[C@@H](c1ccccc1)C1NC(=O)CNC(=O)[C@H](CO)NC(=O)[C@@H]([C@@H](O)[C@@H]2CN=C(N)N2[C@H]2O[C@H](CO)[C@@H](O)[C@H](O)[C@@H]2O)NC(=O)[C@H]([C@@H](O)[C@@H]2CN=C(N)N2)NC(=O)[C@@H](Cc2ccc(O[C@H]3O[C@H](CO)[C@@H](O[C@H]4O[C@@H]5COC(CC6CCCCC6)O[C@H]5[C@H](O)[C@@H]4O)[C@H](O)[C@@H]3O)cc2)NC1=O (stereo not given in full)

MIC [13]: 4 µg/mL (≈ 2.88 µM)
MIC [11]: ≤ 0.12 µg/mL
MIC [12]: 2 µg/mL (≈ 1.44 µM)
SMILES: NC1=NC[C@@H]([C@H](O)[C@@H]2NC(=O)[C@@H](Cc3ccc(O[C@H]4O[C@H](CO)[C@@H](O[C@H]5O[C@@H]6COC(Cc7ccccc7)O[C@H]6[C@H](O)[C@@H]5O)[C@H](O)[C@@H]4O)cc3)NC(=O)C(CC3CCCCC3)NC(=O)CNC(=O)[C@H](CO)NC(=O)[C@@H]([C@@H](O)[C@@H]3CN=C(N)N3[C@H]3O[C@H](CO)[C@@H](O)[C@H](O)[C@@H]3O)NC2=O)N1 (stereo not given in full)

MIC [16]: 2 µg/mL (≈ 1.43 µM)
MIC [5]: 2 µg/mL (≈ 1.43 µM)
MIC [17]: ≤ 0.25 µg/mL
SMILES: C[C@@H](c1ccccc1)C1NC(=O)CNC(=O)[C@H](CO)NC(=O)[C@@H]([C@@H](O)[C@@H]2CN=C(N)N2[C@H]2O[C@H](CO)[C@@H](O)[C@H](O)[C@@H]2O)NC(=O)[C@H]([C@@H](O)[C@@H]2CN=C(N)N2)NC(=O)[C@@H](Cc2ccc(O[C@H]3O[C@H](CO)[C@@H](O[C@H]4O[C@@H]5COC(Cc6ccccc6)O[C@H]5[C@H](O)[C@@H]4O)[C@H](O)[C@@H]3O)cc2)NC1=O (stereo not given in full)
ED50 [4]: 0.23 mg/kg
ED50 [7]: 1.04 mg/kg

MIC [18]: > 128 µg/mL
MIC [5]: 128 µg/mL (≈ 98.8 µM)
MIC [2]: > 32 µg/mL
SMILES: C[C@@H](c1ccccc1)C1NC(=O)CNC(=O)[C@H](CO)NC(=O)[C@@H]([C@@H](O)[C@@H]2CN=C(N)N2[C@H]2O[C@H](CO)[C@@H](O)[C@H](O)[C@@H]2O)NC(=O)[C@H]([C@@H](O)[C@@H]2CN=C(N)N2)NC(=O)[C@@H](Cc2ccc(O[C@H]3O[C@H](CO)[C@@H](O[C@H]4O[C@H](CO)[C@@H](O)[C@H](O)[C@@H]4O)[C@H](O)[C@@H]3O)cc2)NC1=O (stereo not given in full)
ED50 [4]: 20 mg/kg

MIC [23]: 1 µg/mL (≈ 0.727 µM)
MIC [19]: 4 µg/mL (≈ 2.91 µM)
MIC [20]: 8 µg/mL (≈ 5.82 µM)
SMILES: C[C@@H](c1ccccc1)C1NC(=O)CNC(=O)[C@H](CO)NC(=O)[C@@H]([C@@H](O)[C@@H]2CN=C(N)N2[C@H]2O[C@H](CO)[C@@H](O)[C@H](O)[C@@H]2O)NC(=O)[C@H]([C@@H](O)[C@@H]2CN=C(N)N2)NC(=O)[C@@H](Cc2ccc(O[C@H]3O[C@H](CO)[C@@H](O[C@H]4O[C@@H]5COC6(CCCCC6)O[C@H]5[C@H](O)[C@@H]4O)[C@H](O)[C@@H]3O)cc2)NC1=O (stereo not given in full)

Second part, the molecule before the results:

SMILES: NC1=NC[C@@H]([C@H](O)[C@@H]2NC(=O)[C@@H](Cc3ccc(O[C@H]4O[C@H](CO)[C@@H](O[C@H]5O[C@@H]6COC(c7ccccc7)O[C@H]6[C@H](O)[C@@H]5O)[C@H](O)[C@@H]4O)cc3)NC(=O)C(CC3CCCCC3)NC(=O)CNC(=O)[C@H](CO)NC(=O)[C@@H]([C@@H](O)[C@@H]3CN=C(N)N3[C@H]3O[C@H](CO)[C@@H](O)[C@H](O)[C@@H]3O)NC2=O)N1 (stereo not given in full)
MIC [1]: 2 µg/mL (≈ 1.45 µM)
MIC [2]: ≤ 0.12 µg/mL
MIC [3]: 4 µg/mL (≈ 2.91 µM)

SMILES: C[C@@H](c1ccccc1)C1NC(=O)CNC(=O)[C@H](CO)NC(=O)[C@@H]([C@@H](O)[C@@H]2CN=C(N)N2[C@H]2O[C@H](CO)[C@@H](O)[C@H](O)[C@@H]2O)NC(=O)[C@H]([C@@H](O)[C@@H]2CN=C(N)N2)NC(=O)[C@@H](Cc2ccc(O[C@H]3O[C@H](CO)[C@@H](O[C@H]4O[C@@H]5COC6(O[C@H]5[C@H](O)[C@@H]4O)C4CC5CC(C4)CC6C5)[C@H](O)[C@@H]3O)cc2)NC1=O (stereo not given in full)
ED50 [4]: 0.04 mg/kg
MIC [2]: ≤ 0.06 µg/mL
MIC [14]: 1 µg/mL (≈ 0.701 µM)
MIC [15]: 1 µg/mL (≈ 0.701 µM)
ED50 [7]: 1.8 mg/kg

SMILES: C[C@@H](c1ccccc1)C1NC(=O)CNC(=O)[C@H](CO)NC(=O)[C@@H]([C@@H](O)[C@@H]2CN=C(N)N2[C@H]2O[C@H](CO)[C@@H](O)[C@H](O)[C@@H]2O)NC(=O)[C@H]([C@@H](O)[C@@H]2CN=C(N)N2)NC(=O)[C@@H](Cc2ccc(O[C@H]3O[C@H](CO)[C@@H](O[C@H]4O[C@@H]5COC6(O[C@H]5[C@H](O)[C@@H]4O)C4CCCC6CCC4)[C@H](O)[C@@H]3O)cc2)NC1=O (stereo not given in full)
MIC [2]: ≤ 0.06 µg/mL
MIC [19]: 4 µg/mL (≈ 2.83 µM)
MIC [20]: 8 µg/mL (≈ 5.65 µM)

SMILES: NC1=NC[C@@H]([C@H](O)[C@@H]2NC(=O)[C@@H](Cc3ccc(O[C@H]4O[C@H](CO)[C@@H](O[C@H]5O[C@@H]6COC7(O[C@H]6[C@H](O)[C@@H]5O)C5CC6CC(C5)CC7C6)[C@H](O)[C@@H]4O)cc3)NC(=O)C(CC3CCCCC3)NC(=O)CNC(=O)[C@H](CO)NC(=O)[C@@H]([C@@H](O)[C@@H]3CN=C(N)N3[C@H]3O[C@H](CO)[C@@H](O)[C@H](O)[C@@H]3O)NC2=O)N1 (stereo not given in full)
ED50 [4]: 0.08 mg/kg
MIC [21]: 0.25 µg/mL (≈ 0.176 µM)
MIC [2]: ≤ 0.06 µg/mL
MIC [14]: 1 µg/mL (≈ 0.704 µM)
MIC [22]: ≤ 0.12 µg/mL
MIC [6]: 2 µg/mL (≈ 1.41 µM)
MIC [11]: ≤ 0.12 µg/mL
ED50 [7]: 0.39 mg/kg

SMILES: CN[C@H](CC(C)C)C(=O)N[C@H]1C(=O)N[C@@H](CC(N)=O)C(=O)N[C@H]2C(=O)N[C@H]3C(=O)N[C@H](C(=O)N[C@H](C(=O)O)c4cc(O)cc(O)c4-c4cc3ccc4O)[C@H](O)c3ccc(c(Cl)c3)Oc3cc2cc(c3O[C@@H]2O[C@H](CO)[C@@H](O)[C@H](O)[C@H]2O[C@H]2C[C@](C)(N)[C@H](O)[C@H](C)O2)Oc2ccc(cc2Cl)[C@H]1O [VANCOMYCIN]
MIC [1]: < 2 µg/mL
ED50 [4]: 1 mg/kg
MIC [24]: ≤ 0.5 µg/mL
MIC [25]: 128 µg/mL (≈ 88.3 µM)
ED50 [7]: > 32 mg/kg
